ChEMBL document CHEMBL3421608, “Discovery and optimization of a novel series of Dyrk1B kinase inhibitors to explore a MEK resistance hypothesis” (J Med Chem, 2015)
Values after ≈ are worked out from the molar mass of the structure shown. Active and inactive are the calls of the source. No cut-off for these calls is given here.

Legend:
[1] = biological target: T1, Dual specificity tyrosine-phosphorylation-regulated kinase 1B (Homo sapiens, UniProt Q9Y463); test: Inhibition of human full length C-terminal c-Myc tagged Dyrk1B phosphorylation overexpressed in monkey COS1 cells after 5 hrs by ELISA; type: cell-based, COS-1
T1 sequence (Q9Y463 whole entry): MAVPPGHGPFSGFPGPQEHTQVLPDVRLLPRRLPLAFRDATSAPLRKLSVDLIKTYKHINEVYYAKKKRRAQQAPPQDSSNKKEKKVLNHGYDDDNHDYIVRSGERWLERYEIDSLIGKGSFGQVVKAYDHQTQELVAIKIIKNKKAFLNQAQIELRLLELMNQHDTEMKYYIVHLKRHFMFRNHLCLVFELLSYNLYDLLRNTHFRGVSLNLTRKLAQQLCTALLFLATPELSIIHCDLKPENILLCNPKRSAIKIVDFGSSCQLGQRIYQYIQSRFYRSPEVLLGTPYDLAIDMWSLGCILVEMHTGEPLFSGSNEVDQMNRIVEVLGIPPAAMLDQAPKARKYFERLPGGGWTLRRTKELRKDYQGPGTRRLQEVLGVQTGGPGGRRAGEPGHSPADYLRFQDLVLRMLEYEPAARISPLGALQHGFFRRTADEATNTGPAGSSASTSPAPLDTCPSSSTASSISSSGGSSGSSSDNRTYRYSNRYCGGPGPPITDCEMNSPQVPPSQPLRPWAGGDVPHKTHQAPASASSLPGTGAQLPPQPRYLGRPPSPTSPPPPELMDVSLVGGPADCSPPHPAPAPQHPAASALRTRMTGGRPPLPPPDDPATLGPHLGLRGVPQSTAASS

[2] = Intrinsic clearance in Wistar Han rat hepatocytes assessed per 10^6 cells; type: ADME, cell-based, Hepatocyte; conditions: read-out: CLH
Method in brief: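 Intrinsic clearance in Wistar Han rat hepatocytes, expressed as μL/min/1 × 10⁶ cells.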

[3] = biological target: Cyclin-dependent kinase 2 (Homo sapiens, UniProt P24941); test: Inhibition of human recombinant full length C-terminal His6-tagged CDK2 expressed in baculovirus infected Sf21 insect cells using fluorescence substrate after 60 mins by caliper off-chip incubation mobility shift assay
[4] = biological target: T1, Dual specificity tyrosine-phosphorylation-regulated kinase 1B; test: Inhibition of recombinant Dyrk1B (unknown origin) using FITC-Asp-His-Thr-Gly-Phe-Leu-Thr-Glu-Tyr-Val-Ala-Thr-Arg-NH2 as substrate after 60 mins
[5] = biological target: Dual specificity tyrosine-phosphorylation-regulated kinase 1A (Homo sapiens) (UniProt Q13627); test: Inhibition of Dyrk1A (unknown origin) at 1 uM
Method in brief: (§1)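 Kinase panel of 124 kinases; single test concentration of 1 μM.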

[6] = biological target: T2, Dual specificity tyrosine-phosphorylation-regulated kinase 3 (Homo sapiens) (UniProt O43781); test: Inhibition of Dyrk3 (unknown origin) at 1 uM; method in brief: as §1
T2 sequence (whole entry): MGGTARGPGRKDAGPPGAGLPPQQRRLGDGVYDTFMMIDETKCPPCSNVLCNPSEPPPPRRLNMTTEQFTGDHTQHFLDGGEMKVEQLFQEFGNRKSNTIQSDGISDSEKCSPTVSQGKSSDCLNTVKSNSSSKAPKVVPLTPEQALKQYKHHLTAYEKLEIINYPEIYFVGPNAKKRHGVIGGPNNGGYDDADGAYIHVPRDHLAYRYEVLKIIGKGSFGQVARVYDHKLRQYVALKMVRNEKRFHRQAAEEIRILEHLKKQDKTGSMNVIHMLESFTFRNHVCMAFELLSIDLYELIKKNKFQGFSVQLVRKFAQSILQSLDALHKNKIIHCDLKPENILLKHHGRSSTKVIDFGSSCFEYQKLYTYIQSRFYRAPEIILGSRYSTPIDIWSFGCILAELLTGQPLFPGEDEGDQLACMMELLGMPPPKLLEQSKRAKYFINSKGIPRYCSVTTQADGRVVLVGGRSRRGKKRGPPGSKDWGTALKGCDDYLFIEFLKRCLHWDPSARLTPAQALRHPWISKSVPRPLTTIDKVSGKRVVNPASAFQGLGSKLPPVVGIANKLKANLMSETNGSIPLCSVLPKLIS

[7] = biological target: T3, Dual specificity tyrosine-phosphorylation-regulated kinase 2 (Homo sapiens) (UniProt Q92630); test: Inhibition of Dyrk2 (unknown origin) at 1 uM; method in brief: as §1
T3 sequence (whole entry): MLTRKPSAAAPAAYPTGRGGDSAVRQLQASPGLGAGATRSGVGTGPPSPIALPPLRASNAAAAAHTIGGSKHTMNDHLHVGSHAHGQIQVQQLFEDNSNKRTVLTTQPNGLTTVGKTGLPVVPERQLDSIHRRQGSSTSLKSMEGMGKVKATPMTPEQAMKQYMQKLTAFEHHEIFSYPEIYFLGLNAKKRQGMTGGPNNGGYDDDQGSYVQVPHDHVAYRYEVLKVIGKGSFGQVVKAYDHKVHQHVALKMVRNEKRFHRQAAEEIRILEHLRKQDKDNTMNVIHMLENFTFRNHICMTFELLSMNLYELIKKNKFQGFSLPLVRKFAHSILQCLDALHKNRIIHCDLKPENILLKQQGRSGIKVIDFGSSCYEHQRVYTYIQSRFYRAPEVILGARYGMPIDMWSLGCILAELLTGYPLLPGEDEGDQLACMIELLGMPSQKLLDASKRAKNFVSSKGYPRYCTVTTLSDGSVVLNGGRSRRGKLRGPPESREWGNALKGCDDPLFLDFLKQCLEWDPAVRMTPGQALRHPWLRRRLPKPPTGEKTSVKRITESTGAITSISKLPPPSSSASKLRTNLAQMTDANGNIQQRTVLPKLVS

[8] = biological target: Insulin-like growth factor 1 receptor (Homo sapiens, UniProt P08069); test: Inhibition of human recombinant N-terminal His6-tagged IGF-1R using fluorescence substrate after 80 mins by caliper off-chip incubation mobility shift assay
Sequence of Insulin-like growth factor 1 receptor (P08069 31-736 limits assumed): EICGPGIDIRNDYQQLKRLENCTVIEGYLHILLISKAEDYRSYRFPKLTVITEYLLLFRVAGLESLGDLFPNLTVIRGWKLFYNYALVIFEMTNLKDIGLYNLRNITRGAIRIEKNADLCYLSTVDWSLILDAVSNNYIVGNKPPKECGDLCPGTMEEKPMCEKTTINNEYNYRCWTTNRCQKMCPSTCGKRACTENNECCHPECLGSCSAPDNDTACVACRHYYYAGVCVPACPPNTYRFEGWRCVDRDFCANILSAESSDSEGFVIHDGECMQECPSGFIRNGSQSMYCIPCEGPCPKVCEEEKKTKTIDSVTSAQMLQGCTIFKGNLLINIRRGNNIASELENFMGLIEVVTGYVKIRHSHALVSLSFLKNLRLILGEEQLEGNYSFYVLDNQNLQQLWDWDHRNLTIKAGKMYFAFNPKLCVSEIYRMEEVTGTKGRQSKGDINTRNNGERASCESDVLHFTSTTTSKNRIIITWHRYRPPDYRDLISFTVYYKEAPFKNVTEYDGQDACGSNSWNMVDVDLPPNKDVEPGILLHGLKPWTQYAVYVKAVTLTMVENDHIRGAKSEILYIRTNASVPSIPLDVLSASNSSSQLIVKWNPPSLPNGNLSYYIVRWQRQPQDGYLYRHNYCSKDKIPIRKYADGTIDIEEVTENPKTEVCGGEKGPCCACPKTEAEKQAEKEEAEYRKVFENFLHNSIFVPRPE
Sequence of Insulin-like growth factor 1 receptor (P08069 741-1367 limits assumed): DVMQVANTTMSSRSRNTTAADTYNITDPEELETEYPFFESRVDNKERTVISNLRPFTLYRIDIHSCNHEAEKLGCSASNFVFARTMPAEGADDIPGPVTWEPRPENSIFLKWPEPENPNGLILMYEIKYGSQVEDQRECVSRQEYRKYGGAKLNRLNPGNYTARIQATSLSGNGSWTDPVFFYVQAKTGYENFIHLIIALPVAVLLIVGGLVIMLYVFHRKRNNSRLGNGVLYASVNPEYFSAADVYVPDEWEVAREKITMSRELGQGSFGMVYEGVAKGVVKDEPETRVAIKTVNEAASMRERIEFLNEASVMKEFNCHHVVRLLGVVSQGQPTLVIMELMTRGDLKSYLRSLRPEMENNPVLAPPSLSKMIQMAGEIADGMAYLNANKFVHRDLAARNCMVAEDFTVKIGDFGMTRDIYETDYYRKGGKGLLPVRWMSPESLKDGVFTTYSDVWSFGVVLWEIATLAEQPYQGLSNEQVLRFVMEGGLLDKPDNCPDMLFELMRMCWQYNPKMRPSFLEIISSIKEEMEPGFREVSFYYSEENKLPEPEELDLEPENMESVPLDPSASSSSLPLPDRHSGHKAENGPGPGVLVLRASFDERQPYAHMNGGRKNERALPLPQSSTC

[9] = biological target: T4, Dual specificity tyrosine-phosphorylation-regulated kinase 4 (Homo sapiens, UniProt Q9NR20); test: Inhibition of GST-tagged Dyrk4 (unknown origin) expressed in Escherichia coli using [33P]ATP[gammaP]/DYRKtide as substrate after 5 mins by liquid scintillation counting analysis
T4 sequence (Q9NR20 whole entry): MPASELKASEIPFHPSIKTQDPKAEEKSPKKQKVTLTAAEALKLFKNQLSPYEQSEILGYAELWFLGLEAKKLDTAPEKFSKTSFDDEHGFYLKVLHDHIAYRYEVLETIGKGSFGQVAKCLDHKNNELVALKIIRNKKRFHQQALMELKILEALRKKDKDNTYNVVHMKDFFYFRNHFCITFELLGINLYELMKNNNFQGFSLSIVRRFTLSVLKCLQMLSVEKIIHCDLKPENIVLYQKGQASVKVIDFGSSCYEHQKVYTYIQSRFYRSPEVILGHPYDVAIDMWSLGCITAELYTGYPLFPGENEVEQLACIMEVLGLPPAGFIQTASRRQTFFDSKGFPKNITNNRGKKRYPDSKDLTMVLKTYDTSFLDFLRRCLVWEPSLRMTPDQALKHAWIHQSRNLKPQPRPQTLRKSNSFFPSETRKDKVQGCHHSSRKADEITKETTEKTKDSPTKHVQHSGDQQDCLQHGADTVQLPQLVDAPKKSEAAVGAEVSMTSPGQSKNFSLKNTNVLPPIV

[10] = biological target: T5, Dual specificity tyrosine-phosphorylation-regulated kinase 2 (Homo sapiens, UniProt Q92630); test: Inhibition of GST-tagged Dyrk2 (unknown origin) expressed in Escherichia coli using [33P]ATP[gammaP]/DYRKtide as substrate after 5 mins by liquid scintillation counting analysis
T5 sequence (Q92630 whole entry): T3 sequence (whole entry)

[11] = Clearance in Wistar Han rat plasma at 2 umol/kg; type: ADME, cell-free
[12] = Oral bioavailability in Wistar Han rat at 3 umol/kg; type: ADME, organism-based; conditions: in vivo
[13] = Aqueous solubility of the compound at pH 7.4; type: physicochemical; conditions: buffer
[14] = Permeability across human Caco2 cells; type: ADME, cell-based; conditions: caco-2
[15] = biological target: T5, Dual specificity tyrosine-phosphorylation-regulated kinase 2; test: Inhibition of Dyrk2 (unknown origin)
[16] = tested on: A-375; test: Cytotoxicity against human A375 cells at 1.33 uM after 72 hrs by calcein green AM/propidium iodide staining-based assay in presence of AZD6244 relative to control; type: functional, cell-based
Method in brief: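 A375 melanoma cells treated with AZD6244 with or without Dyrk1B inhibitor at 1.33 μM for 72 h. Viability by calcein green AM and propidium iodide staining; percentage of dead cells is mean and SEM of at least two separate experiments.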

[17] = Clearance in Wistar Han rat blood at 2 umol/kg; type: ADME, tissue-based; conditions: whole blood
[18] = species: Homo sapiens; test: Selectivity ratio of IC50 for human recombinant N-terminal His6-tagged IGF-1R to IC50 for recombinant Dyrk1B (unknown origin)
[19] = biological target: T6, Dual specificity protein kinase TTK (Homo sapiens, UniProt P33981); test: Inhibition of human wild-type TTK (514 to 795) expressed in insect sf9 cells
T6 sequence (P33981 whole entry): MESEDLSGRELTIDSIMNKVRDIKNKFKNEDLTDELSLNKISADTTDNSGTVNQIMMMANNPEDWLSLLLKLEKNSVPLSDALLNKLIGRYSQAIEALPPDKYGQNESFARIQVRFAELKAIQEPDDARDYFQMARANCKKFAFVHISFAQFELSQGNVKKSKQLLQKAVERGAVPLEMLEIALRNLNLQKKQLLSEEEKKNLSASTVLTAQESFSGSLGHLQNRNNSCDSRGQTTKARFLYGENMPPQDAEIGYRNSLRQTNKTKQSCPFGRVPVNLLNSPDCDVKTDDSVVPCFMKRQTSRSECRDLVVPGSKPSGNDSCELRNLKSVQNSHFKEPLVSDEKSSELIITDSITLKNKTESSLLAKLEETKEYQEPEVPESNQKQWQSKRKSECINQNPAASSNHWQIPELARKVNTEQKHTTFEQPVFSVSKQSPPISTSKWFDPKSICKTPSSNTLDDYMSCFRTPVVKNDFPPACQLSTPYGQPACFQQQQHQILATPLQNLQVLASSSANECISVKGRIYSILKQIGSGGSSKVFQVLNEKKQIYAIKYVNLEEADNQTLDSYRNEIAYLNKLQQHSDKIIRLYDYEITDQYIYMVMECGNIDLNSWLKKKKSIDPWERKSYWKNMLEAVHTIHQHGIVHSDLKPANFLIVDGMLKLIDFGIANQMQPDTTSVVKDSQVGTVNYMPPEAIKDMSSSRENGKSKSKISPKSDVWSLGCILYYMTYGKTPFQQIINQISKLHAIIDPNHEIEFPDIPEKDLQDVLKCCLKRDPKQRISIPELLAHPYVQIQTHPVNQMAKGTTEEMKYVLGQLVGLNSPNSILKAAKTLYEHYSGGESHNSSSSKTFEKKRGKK

## COc1cc(N2CCN(C)CC2)ccc1Nc1nccc(-c2c[nH]c3cnccc23)n1
[1]
  IC50: 85 nM
[2]
  hepatocyte CLint: 21 µL/min/1e6 cells
[3]
  IC50: 1820 nM
[4]
  IC50: 4 nM
[5]
  inhibition: 90%
[6]
  inhibition: 83%
[7]
  inhibition: 92%
[8]
  IC50: 1490 nM

## COc1ccc2c(c1)[nH]c1c(C)nccc12 [HARMINE]
[9]
  IC50: 74000 nM
[10]
  IC50: 2000 nM

## Cn1cc(-c2ccnc(-c3ccc(S(C)(=O)=O)cc3)n2)c2ccncc21
[11]
  clearance: 23 mL/min/kg
[1]
  IC50: 810 nM
[12]
  bioavailability: 37%
[2]
  hepatocyte CLint: 8 µL/min/1e6 cells
[3]
  IC50: > 100000 nM
[13]
  solubility: 2 µM (≈ 0.729 µg/mL)
[4]
  IC50: 12 nM
[14]
  permeability: permeable
[8]
  IC50: > 10000 nM

## COc1cc(N2CCN(C)CC2)ccc1Nc1nccc(-c2cn(C)c3cnccc23)n1
[11]
  clearance: 27 mL/min/kg
[12]
  bioavailability: 22%
[2]
  hepatocyte CLint: 18 µL/min/1e6 cells
[3]
  IC50: 4470 nM
[13]
  solubility: > 755 µM
[15]
  IC50: 190 nM
[16]
  Activity: inactive
[8]
  IC50: 779 nM

## CN1CCN(c2ccc(Nc3cc(-c4c[nH]c5ccccc45)ncn3)cc2)CC1
[1]
  IC50: 9960 nM
[12]
  bioavailability: 13%
[2]
  hepatocyte CLint: 49 µL/min/1e6 cells
[17]
  clearance: 42 mL/min/kg
[18]
  Ratio IC50: 28
[3]
  IC50: 33200 nM
[4]
  IC50: 85 nM
[8]
  IC50: 2410 nM

## COc1cc(OC2CCN(C)CC2)ccc1Nc1nccc(-c2c[nH]c3cnccc23)n1
[19]
  IC50: 20 nM
[4]
  IC50: 140 nM
[8]
  IC50: 3300 nM
